Source: article PMC6085501 (EBioMedicine, 2018)

What was measured:
[1] = system: human HBT 3477 breast cancer; details: 250 μg/mouse, nude mice; cited from earlier work
[2] = target: Glucose regulated protein 78 kDa (GRP78), recombinant protein immobilised for SPR (UniProt P11021); experiment: SPR
[3] = system: HUVECs; experiment: Cell Death Detection ELISA; type: cell-based, human; details: 100 μM, 24 h
In short: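 HUVECs (passages 5–10) seeded at 1–1.5 × 10^4 cells/well and pre-starved 3 h in 2% FBS medium. Co-treated with 100 μM test peptide plus 15 ng/ml VEGF for 24 h. Apoptosis read as cytoplasmic histone-associated DNA fragments by photometric ELISA at 405 nm. Fold change taken against VEGF-only cells set as 1. Mean ± SEM, at least three independent experiments, ANOVA.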

[4] = system: Cell-surface GRP78; details: ISM protein as ligand of cell-surface GRP78; cited from earlier work

Chain of UniProt P11021 (P11021 19-654): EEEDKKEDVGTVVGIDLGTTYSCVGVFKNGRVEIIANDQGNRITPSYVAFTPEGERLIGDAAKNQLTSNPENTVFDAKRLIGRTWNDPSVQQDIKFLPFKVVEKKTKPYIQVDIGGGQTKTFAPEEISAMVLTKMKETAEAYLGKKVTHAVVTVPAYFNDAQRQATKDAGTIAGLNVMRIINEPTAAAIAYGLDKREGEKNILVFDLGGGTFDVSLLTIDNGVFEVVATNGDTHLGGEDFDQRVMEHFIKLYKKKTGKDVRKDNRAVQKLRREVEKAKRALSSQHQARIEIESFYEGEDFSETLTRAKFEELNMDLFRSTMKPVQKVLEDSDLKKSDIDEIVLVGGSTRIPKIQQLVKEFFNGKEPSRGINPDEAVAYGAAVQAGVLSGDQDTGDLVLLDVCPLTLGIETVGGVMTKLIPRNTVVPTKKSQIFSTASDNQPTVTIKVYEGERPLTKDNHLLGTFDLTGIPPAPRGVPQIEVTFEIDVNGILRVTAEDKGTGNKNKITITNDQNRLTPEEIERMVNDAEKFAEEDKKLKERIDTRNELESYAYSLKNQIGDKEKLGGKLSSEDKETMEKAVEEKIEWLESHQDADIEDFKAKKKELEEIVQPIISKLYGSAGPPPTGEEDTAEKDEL

Question: For cilengitide, which “suppression of tumor growth as single agent” value [1] is on record?
Answer: ineffective

Question: For “BC71, cyclic peptide c[(bA)(k)RKD(2-D-Nal)]”, which Kd [2] is on record?
Answer: 211 µM

Question: Which “proapoptotic activity towards HUVECs (in words)” value [3] does the source give for cyclo(KRAAF) [GR35] here?
Answer: significantly reduced its proapoptotic activity

Question: Which “apoptosis, relative fold change” value ([3]; HUVECs, Cell Death Detection ELISA, Fig. 1a legend) does the source give for cyclo(KRKDF) [GR16] here?
Answer: over 1.4

B1: ISM: secreted proapoptotic protein, high-affinity ligand of cell-surface GRP78 (protein, UniProt B1AKI9 30-464, looked up)
Isthmin-1: ADGPDAAAGNASQAQLQNNLNVGSDTTSETSFSLSKEAPREHLDHQAAHQPFPRPRFRQETGHPSLQRDFPRSFLLDLPNFPDLSKADINGQNPNIQVTIEVVDGPDSEADKDQHPENKPSWSVPSPDWRAWWQRSLSLARANSGDQDYKYDSTSDDSNFLNPPRGWDHTAPGHRTFETKDQPEYDSTDGEGDWSLWSVCSVTCGNGNQKRTRSCGYACTATESRTCDRPNCPGIEDTFRTAATEVSLLAGSEEFNATKLFEVDTDSCERWMSCKSEFLKKYMHKVMNDLPSCPCSYPTEVAYSTADIFDRIKRKDFRWKDASGPKEKLEIYKPTARYCIRSMLSLESTTLAAQHCCYGDNMQLITRGKGAGTPNLISTEFSAELHYKVDVLPWIICKGDWSRYNEARPPNNGQKCTESPSDEDYIKQFQEAREY
Question: Which Kd [4] does the source give for B1 here?
Answer: 0.0086 µM
